Shown are actives, neighbours in structure and some others; about 2.1% of the full set was active somewhere.
Beta2AR agonist: beta2AR agonists driving receptor internalization, primary screen, cell-based, FAP fluorogen, flow cytometry; actives 0.43% (n = 340,000); Beta-2 adrenergic receptor (Homo sapiens), P07550; response, % (concentration not given with the values); Am2.2-beta2AR cells;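 active = response above a set limit, near 3 SD of response in nonfluorescent compounds, cut at about 42% in these data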
Target sequence (P07550 whole entry, looked up): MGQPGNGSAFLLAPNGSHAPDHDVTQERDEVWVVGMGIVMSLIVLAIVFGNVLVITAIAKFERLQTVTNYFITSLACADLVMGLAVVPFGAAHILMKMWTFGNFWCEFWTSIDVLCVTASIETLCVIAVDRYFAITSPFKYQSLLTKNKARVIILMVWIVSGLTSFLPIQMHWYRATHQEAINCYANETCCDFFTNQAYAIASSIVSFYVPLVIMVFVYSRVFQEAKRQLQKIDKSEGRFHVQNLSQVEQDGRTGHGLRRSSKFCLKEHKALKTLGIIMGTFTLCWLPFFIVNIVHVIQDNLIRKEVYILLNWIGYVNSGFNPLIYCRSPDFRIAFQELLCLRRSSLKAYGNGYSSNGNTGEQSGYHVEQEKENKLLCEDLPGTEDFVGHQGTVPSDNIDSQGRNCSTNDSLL
Cardio protect: cardioprotection against H2O2-induced cell death, primary screen, uHTS, H9c2 cells, ATPLite luminescence | H9c2 cardiomyocytes, H2O2 injury protection, 2 h | protection from H2O2 cell death, % at 20 µM | actives 0.63% (n = 360,000) | AID 588492, 2011;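 active = compounds giving at least 50% protection of heart cells from peroxide-induced death in the single-dose screen, raw or plate-pattern-corrected value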;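 also: 0% = DMSO wells with peroxide and 100% = DMSO wells without peroxide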
PfGluPho inh: PfG6PD enzyme inhibitors, primary screen, biochemical, fluorescence intensity, uHTS | glucose-6-phosphate dehydrogenase-6-phosphogluconolactonase (Plasmodium falciparum 3D7) | PfGluPho enzyme, NADPH resazurin-diaphorase fluorescence | inhibition, % at 20 µM | actives 0.78% (n = 350,000) | AID 504690, 2011;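 active = inhibition reaching at least a set limit at 20 µM in the primary screen, cut at about 59% in these data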;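 also: 0% = DMSO wells with substrate and 100% = DMSO wells lacking glucose-6-phosphate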
UCH37 inh: inhibitors of human UCH37 deubiquitinase, primary screen, biochemical, Ub-AMC cleavage, fluorescence; Ubiquitin carboxyl-terminal hydrolase isozyme L5 (Homo sapiens), Q9Y5K5; purified proteasome/UCH37; inhibition, % (concentration not given with the values); actives 0.33% (n = 330,000);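 active = mean inhibition over replicate wells above about 20%, limit read from the data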;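 also: 0% = compound-free wells with enzyme and 100% = wells lacking proteasome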
Target sequence (Q9Y5K5 whole entry, looked up): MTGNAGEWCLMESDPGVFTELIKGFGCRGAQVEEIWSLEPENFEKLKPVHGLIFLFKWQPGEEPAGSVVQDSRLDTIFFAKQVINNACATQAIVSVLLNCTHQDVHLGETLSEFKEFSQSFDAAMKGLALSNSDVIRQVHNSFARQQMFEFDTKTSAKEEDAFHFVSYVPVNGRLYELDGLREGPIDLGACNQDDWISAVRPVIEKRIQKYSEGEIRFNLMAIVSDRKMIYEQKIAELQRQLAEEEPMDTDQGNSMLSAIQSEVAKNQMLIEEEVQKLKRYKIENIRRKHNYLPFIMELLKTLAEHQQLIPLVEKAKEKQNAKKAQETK
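Assay system: Proteasome-bound UCH37. Buffer or medium: pH 7.4 Tris-HCl (50 mM) with ovalbumin, ATP-MgCl2, DTT. Incubation: 30 min preincubation with enzyme, 25 min cleavage at room temperature. Measured by: fluorescence, ex 355 nm, em 460 nm. Read-out basis: percent inhibition. Control set: wells without proteasome as full block, compound-free enzyme plus substrate as uninhibited.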
HKDC1 inh: HKDC1 hexokinase inhibitors, primary screen, biochemical, fluorescence, uHTS | Q2TB90 | recombinant HKDC1, G6PDH/diaphorase resazurin coupled fluorescence | inhibition, % at 20 µM | actives 0.16% (n = 340,000) | AID 493160, 2011;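 active = inhibition above about 35% when tested at 20 µM, limit read from the data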;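 also: plate controls were DMSO wells with enzyme for no effect and DMSO wells lacking enzyme for full effect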
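Material: recombinant HKDC1 hexokinase; Amount: HKDC1 at 5 µg/mL; Medium: Tris pH 8.0 buffer with MgCl2, Tween-20, BSA, BME; Schedule: 90 min reaction incubation at room temperature, dark; Technique: coupled resazurin fluorescence, excitation 525 nm, emission 613 nm.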
aDG glyco up: activators of alpha-DG glycosylation, primary screen, uHTS, Pro5-aDG cells, AlphaScreen. activation, % at 10 µM. AID 624168, 2012. alpha-DG glycosylation AlphaScreen (IIH6); 0% Pro5, 100% B10-LARGE cell signal. actives 0.22% (n = 360,000);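 active = activation of at least 8% versus controls, or a plate z-score of at least 8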;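 also: Pro5 are CHO cells carrying HIG-tagged alpha-DG that lacks glycosylation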
Starred values were filed as active, the others as inactive; x = no result shown.

SMILES | Beta2AR agonist | Cardio protect | PfGluPho inh | UCH37 inh | HKDC1 inh | aDG glyco up
COc1ccc(C2CCCCCN2C(=O)C2CCN(S(=O)(=O)c3cccc(C(C)=O)c3)CC2)cc1 (stereo not given) | 4.1 | 82.6* | -0.6 | 1.1 | -1.6 | -0.1
Cc1ccc(C)c(NC(=O)C(Sc2nc3ccccc3c(=O)n2CC(C)C)c2ccccc2)c1 (stereo not given) | 11.9 | 80.0* | 1.0 | 0.7 | -5.8 | -0.3
N#CCSc1nc2cc(C(=O)N3CCC(C(N)=O)CC3)ccc2c2nc3ccccc3n12 | -5.3 | 51.8* | -7.0 | -59.2 | 7.1 | -0.2
Cc1cccc(NC(=S)NN=Cc2ccc(Cl)c([N+](=O)[O-])c2)c1 | x | x | x | 6.4 | x | x
CCOC(=O)N1CCC(NC(=S)Nc2ccc3nc(N4CCN(CC)CC4)cc(C)c3c2)CC1 | 50.2* | -10.1 | -5.7 | -3.1 | 2.5 | 1.2
O=C(CSc1n[nH]c(-c2ccccc2)n1)Nc1ncc(Br)cc1Br | -5.4 | 4.2 | 18.8 | -1.8 | 47.7* | 0.2
COc1ccc(Cl)cc1NC(=O)CN(C)C(=O)CCc1nc2ccccc2c(=O)[nH]1 | -1.3 | 73.2* | 15.2 | 4.5 | 3.6 | -0.1
COc1ccccc1OCCn1ccnc1 | 4.5 | 4.9 | -6.2 | -6.9 | -6.5 | 0.2
CCN1c2ccccc2N(C)C1(C)c1ccccc1 (stereo not given) | 2.8 | -26.6 | 67.5* | 4.0 | 24.4 | 0.6
COc1cc(/C=C(\C#N)C(=O)NCCc2ccccc2)cc(OC)c1O | -29.7 | 10.0 | 14.5 | 4.6 | 2.0 | -0.2
CC(=NNC(=O)c1ccncc1)c1cccnc1 | x | x | x | 2.9 | x | x
Cc1ccc(CNC(=O)c2ccc(N3CCC4(CC3)CC(c3ccccc3)=NO4)c(NC(=O)c3ccco3)c2)cc1 | 14.7 | 2.5 | 10.2 | 1.7 | 2.2 | 0.2
COc1ccc([N+](=O)[O-])cc1C=NNC(=O)Cc1ccccc1 | x | x | x | 4.6 | x | x
CC(=NNC(=O)c1cccc(Cl)c1)c1cccc(NC(=O)c2ccco2)c1 | x | x | x | -0.7 | x | x
Cc1ccc2[nH]c3c(NCc4ccco4)ncnc3c2c1 | 4.3 | -19.6 | 9.6 | -87.0 | 6.4 | 4.7*
Cc1ccc(-n2cc(CNCCc3ncc(C)[nH]3)c(-c3ccc(F)cc3)n2)cc1 | 27.4 | 8.0 | 4.5 | 3.8 | -1.4 | 11.4*
Cc1ccc2oc(-c3ccccc3C(=O)O)cc(=O)c2c1 | 1.9 | 10.0 | 1.6 | 3.0 | -8.6 | -0.2
CCC(=O)N(C)CCc1cc2c(c(OC)c1C=NNC(=O)c1ccc(Br)cc1)OCO2 | x | x | x | 3.6 | x | x
CCOc1ccc(CCNC(=O)c2cc3c(C)nccc3[nH]c2=O)cc1OCC | 17.3 | 72.0* | 2.7 | 4.2 | 3.2 | 0.3
N#Cc1ccccc1Cn1cc(/C=C/[N+](=O)[O-])c2ccccc21 | 94.8* | -0.7 | 16.4 | 2.2 | 27.1 | -0.7
COc1cc(C(=O)Oc2ccc(C=NNC(=O)c3ccncc3)cc2)cc(OC)c1OC | x | x | x | 3.6 | x | x
O=C(C=NO)NCCCNCc1ccccc1 | x | x | x | -0.4 | x | x
CNC(=O)c1cccc(NC(=O)c2cc(-c3ccccc3)nc3c2cnn3C(C)C)c1 | 15.4 | 58.9* | 26.6 | -6.4 | 3.4 | -0.4
Cc1cc(C)n(CCC(=O)NN=Cc2ccccc2O)n1 | x | x | x | -55.5 | x | x
CCCn1nc(C(=O)OCC(=O)c2c(N)n(C)c(=O)n(C)c2=O)c2ccccc2c1=O | 1.5 | 60.8* | -8.7 | 4.7 | 2.1 | 0.3
SMILES | Beta2AR agonist | Cardio protect | PfGluPho inh | UCH37 inh | HKDC1 inh | aDG glyco up
Oc1ccc(N=Cc2ccc(O)c(O)c2)cc1 | -13.0 | -5.3 | 67.3* | 9.8 | 25.0 | 0.0
Cc1ccc(-c2nn3c(C)nnc3c3ccccc23)cc1S(=O)(=O)NCCO | 3.0 | 4.7 | -13.8 | 0.3 | 3.2 | 0.1
O=C(CS(=O)c1ccc(C(F)(F)F)cc1[N+](=O)[O-])Oc1ccccc1 (stereo not given) | 98.3* | -2.1 | 0.7 | 7.8 | 8.9 | 0.1
O=C(Nc1ncc2c(n1)CC(c1ccccc1)CC2=O)c1ccco1 (stereo not given) | -18.1 | 5.0 | 0.7 | 0.1 | -11.2 | 2.6
Cc1ccc2nc(N3CCN(C(=O)c4ccc(F)cc4)CC3)c(C#N)cc2c1 | 0.7 | 6.1 | 14.0 | -55.7 | 2.1 | -0.2
Cc1c(C(=O)NCc2ccccc2)oc2c1C(=O)CCC2 | 5.8 | 8.9 | -3.2 | 25.2* | 1.8 | 0.2
COc1ccc([N+](=O)[O-])cc1C=NNC(=O)c1nonc1N | x | x | x | 0.3 | x | x
CC(=O)Nc1cccc(/C(C)=N/NC(=O)c2cccs2)c1 | -3.7 | 59.1* | -24.3 | x | -0.6 | 0.0
O=C(CCc1nc2ccccc2c(=O)[nH]1)N1CCN(S(=O)(=O)c2ccccc2Br)CC1 | 13.3 | 70.6* | 4.8 | 5.9 | 0.7 | 0.2
CC(C)CC(NC(=O)c1ccccc1)C(=O)NN=Cc1ccco1 (stereo not given) | x | x | x | -1.5 | x | x
COc1cc([N+](=O)[O-])cc(C=NNC(=O)CSc2nnc(-c3ccccc3)n2C)c1O | x | x | x | 13.5 | x | x
O=C(O)COc1ccccc1C=NNC(=O)CSc1nc2ccccc2c(=O)n1-c1ccccc1 | x | x | x | 1.3 | x | x
COc1cc(C=NNC(=O)Cc2cccs2)c([N+](=O)[O-])cc1OC | x | x | x | 5.7 | x | x
N#CC(C#N)=C1C=CC=CN1/C(=C\c1ccccc1)C(=O)c1cccs1 | 87.7* | -1.1 | 46.9 | -16.9 | -6.2 | -0.1
O=C(Nc1ccc(N2CCCC2)c(Cl)c1)c1ccc([N+](=O)[O-])cc1 | 6.2 | -1.6 | 11.8 | 2.1 | -11.5 | -0.1
COC(=O)c1cccc(Nc2nc(-c3cccnc3)nc3ccccc23)c1 | 8.6 | 51.2* | 6.6 | -44.2 | 5.7 | -0.3
CC1Nc2ncnc(N3CCN(c4ccccc4)CC3)c2N(Cc2ccc(Br)cc2)C1=O (stereo not given) | 24.5 | 61.7* | 20.4 | 0.8 | 4.4 | 0.1
CC(=NNC(=O)COc1ccc(C)cc1[N+](=O)[O-])c1cccs1 | x | x | x | 1.8 | x | x
CCOc1ccc(N(CC(=O)N/N=C/c2ccccn2)S(=O)(=O)c2ccc(Cl)cc2)cc1 | -8.4 | 56.2* | 10.2 | x | -2.4 | 0.2
c1ccc(-c2oc3ncnc(NCCN4CCOCC4)c3c2-c2ccccc2)cc1 | -3.7 | 52.6* | -2.1 | -24.2 | -1.4 | 0.5
COc1cc(/C=C/c2ccc3cccc(O)c3n2)cc(Br)c1OC | 10.0 | 80.4* | 34.9 | -3.5 | -0.1 | -0.4
COc1cc(/C=C(\C#N)C(=O)N2CCc3ccccc32)ccc1O | 8.8 | 3.5 | -4.4 | 5.6 | 3.2 | 0.1
O=C(O)COc1ccc(C=NO)cc1Br | x | x | x | 2.0 | x | x
O=[N+]([O-])c1ccccc1C=NNC1=NCCCCC1 | x | x | x | 6.6 | x | x

Screening results: PubChem BioAssay, several laboratories
